ChEMBL document CHEMBL3102769, “Synthesis, docking simulation, biological evaluations and 3D-QSAR study of 5-Aryl-6-(4-methylsulfonyl)-3-(metylthio)-1,2,4-triazine as selective cyclooxygenase-2 inhibitors” (Bioorg Med Chem, 2014)

Assays:
[1] = tested on: Mus musculus; assay: Antinociceptive activity in Swiss albino mouse assessed as licking time in primary neurogenic period at 5 mg/kg, ip administered 30 mins prior to formalin-challenge (reference value: 80 +/- 19 seconds); assay type: functional; details: route intraperitoneal
[2] = tested on: Rattus norvegicus; assay: Antiinflammatory activity in Wistar rat assessed as change in carrageenan-induced hind paw thickness at 5 mg/kg, ip administered 30 mins prior to carrageenan-challenge measured after 1 hr (reference value: 1.84 +/- 0.41 mm); assay type: functional; details: route intraperitoneal
[3] = tested on: Rattus norvegicus; assay: Antiinflammatory activity in Wistar rat assessed as change in carrageenan-induced hind paw thickness at 5 mg/kg, ip administered 30 mins prior to carrageenan-challenge measured after 2 hrs (reference value: 1.86 +/- 0.38 mm); assay type: functional; details: route intraperitoneal
[4] = tested on: Mus musculus; assay: Antinociceptive activity in Swiss albino mouse assessed as licking time in secondary inflammatory period at 5 mg/kg, ip administered 30 mins prior to formalin-challenge (reference value: 217 +/- 68.5 seconds); assay type: functional; details: route intraperitoneal
[5] = tested on: Rattus norvegicus; assay: Antiinflammatory activity in Wistar rat assessed as change in carrageenan-induced hind paw thickness at 5 mg/kg, ip administered 30 mins prior to carrageenan-challenge measured after 3 hrs (reference value: 1.78 +/- 0.39 mm); assay type: functional; details: route intraperitoneal
[6] = tested on: Rattus norvegicus; assay: Antiinflammatory activity in Wistar rat assessed as change in carrageenan-induced hind paw thickness at 6 mg/kg, ip administered 30 mins prior to carrageenan-challenge measured after 1 hr (reference value: 1.84 +/- 0.41 mm); assay type: functional; details: route intraperitoneal
[7] = tested on: Mus musculus; assay: Antinociceptive activity in Swiss albino mouse assessed as licking time in secondary inflammatory period at 6 mg/kg, ip administered 30 mins prior to formalin-challenge (reference value: 217 +/- 68.5 seconds); assay type: functional; details: route intraperitoneal
[8] = tested on: Rattus norvegicus; assay: Antiinflammatory activity in Wistar rat assessed as change in carrageenan-induced hind paw thickness at 6 mg/kg, ip administered 30 mins prior to carrageenan-challenge measured after 2 hrs (reference value: 1.86 +/- 0.38 mm); assay type: functional; details: route intraperitoneal
[9] = tested on: Mus musculus; assay: Antinociceptive activity in Swiss albino mouse assessed as licking time in primary neurogenic period at 3 mg/kg, ip administered 30 mins prior to formalin-challenge (reference value: 80 +/- 19 seconds); assay type: functional; details: route intraperitoneal
[10] = tested on: Mus musculus; assay: Antinociceptive activity in Swiss albino mouse assessed as licking time in secondary inflammatory period at 3 mg/kg, ip administered 30 mins prior to formalin-challenge (reference value: 217 +/- 68.5 seconds); assay type: functional; details: route intraperitoneal
[11] = tested on: Rattus norvegicus; assay: Antiinflammatory activity in Wistar rat assessed as change in carrageenan-induced hind paw thickness at 3 mg/kg, ip administered 30 mins prior to carrageenan-challenge measured after 3 hrs (reference value: 1.78 +/- 0.39 mm); assay type: functional; details: route intraperitoneal
[12] = tested on: Rattus norvegicus; assay: Antiinflammatory activity in Wistar rat assessed as change in carrageenan-induced hind paw thickness at 3 mg/kg, ip administered 30 mins prior to carrageenan-challenge measured after 2 hrs (reference value: 1.86 +/- 0.38 mm); assay type: functional; details: route intraperitoneal
[13] = tested on: Mus musculus; assay: Antinociceptive activity in Swiss albino mouse assessed as licking time in primary neurogenic period at 6 mg/kg, ip administered 30 mins prior to formalin-challenge (reference value: 80 +/- 19 seconds); assay type: functional; details: route intraperitoneal
[14] = tested on: Rattus norvegicus; assay: Antiinflammatory activity in Wistar rat assessed as change in carrageenan-induced hind paw thickness at 6 mg/kg, ip administered 30 mins prior to carrageenan-challenge measured after 3 hrs (reference value: 1.78 +/- 0.39 mm); assay type: functional; details: route intraperitoneal
[15] = tested on: Rattus norvegicus; assay: Antiinflammatory activity in Wistar rat assessed as change in carrageenan-induced hind paw thickness at 3 mg/kg, ip administered 30 mins prior to carrageenan-challenge measured after 1 hr (reference value: 1.84 +/- 0.41 mm); assay type: functional; details: route intraperitoneal
[16] = molecular target: T1, Prostaglandin G/H synthase 1 (Ovis aries, UniProt P05979); assay: Inhibition of ovine COX1 using arachidonic acid as substrate by chemiluminescence assay
T1 sequence (P05979 whole entry): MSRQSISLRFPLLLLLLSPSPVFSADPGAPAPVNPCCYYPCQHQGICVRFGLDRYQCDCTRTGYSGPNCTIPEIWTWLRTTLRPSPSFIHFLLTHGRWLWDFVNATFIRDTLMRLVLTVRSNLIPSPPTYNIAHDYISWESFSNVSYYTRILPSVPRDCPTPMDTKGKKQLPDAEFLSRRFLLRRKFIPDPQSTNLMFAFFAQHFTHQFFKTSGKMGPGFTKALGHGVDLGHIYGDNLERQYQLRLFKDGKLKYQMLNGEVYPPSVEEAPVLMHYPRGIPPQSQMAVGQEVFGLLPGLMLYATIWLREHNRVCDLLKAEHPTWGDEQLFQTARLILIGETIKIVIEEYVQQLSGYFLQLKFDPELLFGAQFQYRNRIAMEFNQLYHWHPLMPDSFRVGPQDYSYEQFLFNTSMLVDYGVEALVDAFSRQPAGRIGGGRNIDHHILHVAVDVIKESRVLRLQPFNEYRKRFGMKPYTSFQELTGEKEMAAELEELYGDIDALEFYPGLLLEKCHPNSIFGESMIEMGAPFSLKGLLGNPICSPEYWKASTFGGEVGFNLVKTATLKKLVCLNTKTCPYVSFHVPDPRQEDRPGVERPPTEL
Method in brief: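 Ovine COX-1 chemiluminescent inhibitor screening kit: heme-catalyzed hydroperoxidase activity generates luminescence with a cyclic naphthalene hydrazide and arachidonic acid substrate. Luminescence serves as the index of catalytic activity. IC50 is the concentration giving 50% inhibition of enzyme activity.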

Row | Compound | IC50 [16] | Time [1] | Activity [2] | Activity [3] | Time [4] | Activity [5] | Activity [6] | Time [7] | Activity [8] | Time [9] | Time [10] | Activity [11] | Activity [12] | Time [13] | Activity [14] | Activity [15]
1 | COc1ccc2c(c1)c(CC(=O)O)c(C)n2C(=O)c1ccc(Cl)cc1 [INDOMETHACIN] |  | 45 s | 1.05 mm | 0.81 mm | 127 s | 0.57 mm |  |  |  |  |  |  |  |  |  | 
2 | CSc1nnc(-c2ccc(S(C)(=O)=O)cc2)c(-c2ccc(F)cc2)n1 | 51.6 µM |  |  |  |  |  | 0.75 mm | 152 s | 0.56 mm | 52 s | 127 s | 0.97 mm | 1.16 mm | 34 s | 0.34 mm | 1.24 mm
3 | CSc1nnc(-c2ccc(S(C)(=O)=O)cc2)c(-c2ccc(Cl)cc2)n1 | 39.5 µM |  |  |  |  |  | 0.89 mm | 140 s | 0.58 mm | 30 s | 85 s | 0.54 mm | 0.71 mm | 37 s | 0.41 mm | 1 mm
4 | CSc1nnc(-c2ccc(S(C)(=O)=O)cc2)c(-c2ccc(C)cc2)n1 | 52.4 µM |  |  |  |  |  | 0.98 mm | 139 s | 0.8 mm | 49 s | 175 s | 0.55 mm | 0.68 mm | 61 s | 0.67 mm | 0.87 mm

Further compounds by falling IC50 [16], results first:

Row | IC50 [16] | Compound | Time [1] | Activity [2] | Activity [3] | Time [4] | Activity [5] | Activity [6] | Time [7] | Activity [8] | Time [9] | Time [10] | Activity [11] | Activity [12] | Time [13] | Activity [14] | Activity [15]
5 | 54.4 µM | CSc1nnc(-c2ccc(S(C)(=O)=O)cc2)c(-c2ccccc2)n1 |  |  |  |  |  | 1.09 mm | 155 s | 0.94 mm | 57 s | 133 s | 1.19 mm | 1.77 mm | 58 s | 0.83 mm | 1.45 mm
6 | 50.1 µM | COc1ccc(-c2nc(SC)nnc2-c2ccc(S(C)(=O)=O)cc2)cc1 |  |  |  |  |  | 0.58 mm | 118 s | 0.43 mm | 46 s | 227 s | 0.64 mm | 0.72 mm | 49 s | 0.3 mm | 0.96 mm
